# Bioassay records: PubChem BioAssay, several laboratories
# Hits are enriched below; roughly 3.6% of the tested compounds scored in any of these assays.
# NS3 helicase inh: inhibitors of Hepatitis C virus NS3 helicase; NS3 helicase DNA unwinding, Cy5 molecular beacon fluorescence; inhibition, % at 10.9 µM; hit rate 0.56% among 290,000; AID 1800;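 active means inhibition above the mean of all tested compounds plus 3 SD, set per campaign, cut at about 35% in these data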
#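 System: NS3 helicase fragment of HCV / Schedule: 1 h at 25 °C / Control set: DMSO alone as 0% and 110 µM thioflavine S as 100% / Reagent: Cy5/quencher beacon DNA duplex and ATP to start / Technique: Cy5 fluorescence / Replication: singlicate / Evaluation: % inhibition of end-to-start signal ratio versus controls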
# EBNA-1 inh: blocks EBNA-1 binding to DNA | hit rate 0.34% among 300,000 | EBNA-1 DNA binding, fluorescence polarization | inhibition, % at 14.8 µM; in the data active means inhibition above about 28%
# DNA FID counter: fluorescent intercalator displacement, NS3 helicase counter-screen; DNA fluorescent intercalator displacement, fluorescence; inhibition, % at 7.9 µM; hit rate 0.17% among 290,000; in the data active means inhibition above about 37%;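 further: higher means more ethidium bromide displaced from hairpin DNA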
# NR3A LBD binder: NR3A (human) ligand-binding domain modulation. NR3A LBD differential scanning fluorimetry, Tm shift; 0% = protein alone, 100% = glycine-bound protein. Tm shift relative to glycine control, % at 25 µM. hit rate 2.5% among 340,000;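 active means melting temperature shift of at least 10% of the positive control shift, at one fixed dose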
# ZTA DNA inh: counter-screen for EBNA-1 inhibitors: inhibitors of Epstein-Barr virus ZTA; P03206; ZTA-DNA binding, fluorescence polarization; inhibition, % at 11 µM; hit rate 0.15% among 320,000; AID 2234; in the data active means inhibition above about 33%
# Target sequence (P03206 whole entry, looked up): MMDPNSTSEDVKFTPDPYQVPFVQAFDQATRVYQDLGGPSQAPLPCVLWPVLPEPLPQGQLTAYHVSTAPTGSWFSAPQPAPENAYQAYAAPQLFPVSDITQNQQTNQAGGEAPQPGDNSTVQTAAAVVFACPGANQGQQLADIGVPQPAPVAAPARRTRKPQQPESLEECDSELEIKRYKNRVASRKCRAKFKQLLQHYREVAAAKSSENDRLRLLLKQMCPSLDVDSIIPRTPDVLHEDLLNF
# FGF22 binding: FGF22 (human) thermal shift binding. recombinant FGF22 thermal shift, SYPRO orange fluorescence; percent of sucrose octasulfate shift, DMSO zero. activity (Tm shift, normalised), % at 9.99 µM. AID 651658. hit rate 1.5% among 340,000. Q9HCT0;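 active means mean Tm shift, scaled 0 neutral to 100 positive control, at about 1.3% or above, every replicate too, limit read from the data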
# Target sequence (Q9HCT0 whole entry, looked up): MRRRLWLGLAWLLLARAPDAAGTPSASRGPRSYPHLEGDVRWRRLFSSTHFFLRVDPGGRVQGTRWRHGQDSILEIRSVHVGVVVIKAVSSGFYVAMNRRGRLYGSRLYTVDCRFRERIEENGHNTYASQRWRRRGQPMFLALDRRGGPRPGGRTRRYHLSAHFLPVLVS
# Numbers stand for hits; i = inactive; nt = not tested or not shown.
SMILES,NS3 helicase inh,EBNA-1 inh,DNA FID counter,NR3A LBD binder,ZTA DNA inh,FGF22 binding
C=C(CN(C)C)C(=O)c1cc(C)ccc1C,nt,nt,nt,11,nt,i
O=C(N=c1ccn(-c2nc3ccccc3nc2NS(=O)(=O)c2ccccc2)cc1)c1ccccc1Cl,i,i,i,i,i,i
Cc1cc(C)c2c(N)c(-c3nc4ccccc4[nH]3)sc2n1,i,i,i,i,i,nt
C[C@@H]1CN([C@@H](C)CO)C(=O)c2cc(NC(=O)Nc3cccc4ccccc34)ccc2O[C@H]1CN(C)C(=O)Nc1ccccc1,nt,nt,nt,nt,nt,i
CC(=O)Nc1ccc(S(=O)(=O)N(C)CC(=O)OCC(=O)N2CCCCC2)cc1,nt,i,nt,i,i,i
Cc1cc([N+](=O)[O-])ccc1N1C(=O)c2ccc(C(=O)Nc3ccccc3C(=O)O)cc2C1=O,i,i,i,i,i,1.6
Cc1oc(-c2cccc(C(F)(F)F)c2)nc1CN1CCN(c2ccccn2)CC1,i,i,i,i,i,43
O=C(C[C@@H]1CC[C@H](NC(=O)c2ccc3c(c2)OCO3)[C@@H](CO)O1)NC1Cc2ccccc2C1,nt,nt,nt,nt,nt,i
COc1cccc(S(=O)(=O)N(C)C[C@H]2Oc3cc(C#CCC(C)C)ccc3S(=O)(=O)N([C@H](C)CO)C[C@H]2C)c1,nt,nt,nt,nt,nt,i
O=C(CN1CCCC1)NC12CC3CC(CC(C3)C1)C2,i,i,i,10,i,i
NS(=O)(=O)c1ccc(CCNC(=O)c2cc(-c3cc(Cl)ccc3O)n[nH]2)cc1,i,i,i,25,i,i
O=C(CSCc1c(Cl)cccc1Cl)Nc1ccccc1-c1ccccc1,i,i,i,15,i,i
CC(C)NC(=O)NCC[C@H]1CC[C@H](NC(=O)Nc2ccccc2)[C@H](CO)O1,nt,nt,nt,nt,nt,i
COCC(=O)Nc1ccc2c(c1)C(=O)N(C)[C@H]1CC[C@@H](CC(=O)NCc3ccccc3Cl)O[C@H]1CO2,nt,nt,nt,nt,nt,i
O=C(N[C@@H]1C=C[C@H](CC(=O)N2CCCCC2)O[C@H]1CO)c1ccc2c(c1)OCO2,nt,nt,nt,nt,nt,i
COc1ccccc1CN1[C@@H]2CN(C(=O)C3CCCCC3)c3ccccc3[C@@H]2[C@@H]1CO,nt,nt,nt,nt,nt,i
COc1cccc(OCCSc2nc3ccccc3c(=O)[nH]2)c1,i,i,i,i,i,43
O=C(/C=C/c1ccccc1)Nc1cccc(C(=O)NCCc2ccccc2)c1,nt,nt,nt,17.5,nt,i
C/C(CC(=O)Nc1ccc2c(c1)OCCO2)=N\NC(=O)Cc1ccc(Cl)cc1,i,i,i,i,i,i
CN1CCN(S(=O)(=O)c2cc([N+](=O)[O-])ccc2N/N=C/c2ccc(Cl)cc2)CC1,i,i,i,i,i,nt
Cc1cc(C)cc(OCC(=O)NN2C(=O)c3ccccc3C2=O)c1,i,i,i,i,i,i
CNC[C@@H]1Oc2c(NC(=O)Nc3ccc(OC)cc3)cccc2C(=O)N([C@H](C)CO)C[C@@H]1C,nt,nt,nt,nt,nt,i
C[C@@H]1CN([C@H](C)CO)C(=O)Cc2cc(NS(=O)(=O)c3cccs3)ccc2O[C@@H]1CN(C)S(=O)(=O)c1ccccc1,nt,nt,nt,nt,nt,i
Oc1ccc(N=Nc2n[nH]c(-c3ccc(Br)cc3)n2)cc1,i,i,i,27,i,i
O=C(Nc1ccccc1F)c1ccc(CNS(=O)(=O)c2cccc(C(F)(F)F)c2)cc1,i,i,i,i,i,nt
SMILES,NS3 helicase inh,EBNA-1 inh,DNA FID counter,NR3A LBD binder,ZTA DNA inh,FGF22 binding
O=c1c2ccccc2nc(/C=C/c2c[nH]c3ccccc23)n1-c1ccc([N+](=O)[O-])cc1,i,i,i,25.9,i,i
COc1cccc2c1C1COC3C4CC(C(=O)O)C(C(C2)N13)N4C (stereo unspecified),nt,nt,nt,14,nt,i
COc1ccc(N(C)S(=O)(=O)c2cccc(C(=O)Nc3ccc(-n4cnnn4)cc3)c2)cc1,i,i,i,26,i,nt
COc1ccc(/C=C/C(=O)Nc2cc(S(=O)(=O)N3CCOCC3)ccc2N2CCCC2)cc1OC,i,i,i,i,i,43
C/C(=C\C(=O)c1ccc(Br)cc1)Nc1cccc(Cl)c1,i,i,i,i,i,nt
O=C(CSc1ncn[nH]1)NC1CCCc2ccccc21 (stereo unspecified),i,i,i,i,i,43
Cc1cc2nc(SCC(=O)Nc3ccccc3C(=O)O)[nH]c2cc1C,i,i,i,i,i,2.2
CCc1ccc(NC(=O)C(C)OC(=O)c2ccc(NS(=O)(=O)c3ccc(C)c([N+](=O)[O-])c3)cc2)cc1 (stereo unspecified),i,i,i,12.6,i,i
CCn1ccnc1CN1CCC(CO)(CCOc2ccccc2)CC1,i,i,i,i,i,nt
Cc1ccc(C(=O)OCC(=O)c2c[nH]c3ccccc23)cc1S(=O)(=O)N1CCCCC1,i,i,i,25,i,nt
COc1cccc(-c2noc(-c3cccnc3)n2)c1,i,i,i,i,i,nt
Cc1ccc(C)c(OCCC(=O)NCCc2ccc(Cl)cc2)c1,i,i,i,i,i,i
CCc1nnc(NC(=O)CSc2nc3[nH]ncc3c(=O)[nH]2)s1,i,i,i,i,i,44
Cc1nn2c(-c3ccccc3)c(-c3ccccc3)nc2[nH]c1=O,i,i,i,20.2,i,nt
COc1ccc(NS(=O)(=O)c2ccc(OC)c(NC(=O)CCC3CCCCC3)c2)cc1,i,i,i,21.9,i,nt
Cc1ccccc1NC(=O)COC(=O)c1ccc(CSc2ccc(Cl)cc2)cc1,i,i,i,12,i,i
O=C(C[C@H]1C=C[C@@H](NC(=O)C2CCC2)[C@H](CO)O1)NC1CCC1,nt,nt,nt,nt,nt,i
C[C@H]1CN([C@@H](C)CO)C(=O)c2cc(C#CCc3ccccc3)cnc2O[C@H]1CN(C)Cc1cccnc1,nt,nt,nt,nt,nt,i
C[C@H]1CN([C@@H](C)CO)C(=O)c2cc(NS(C)(=O)=O)ccc2O[C@@H]1CN(C)S(=O)(=O)c1cccs1,nt,nt,nt,nt,nt,i
Cc1ccc(C)c(NC(=S)NC(NC(=O)/C=C/c2ccccc2)C(Cl)(Cl)Cl)c1 (stereo unspecified),i,i,i,14,i,nt
C[C@H]1CN([C@@H](C)CO)C(=O)Cc2cc(NC(=O)Cc3cn(C)c4ccccc34)ccc2O[C@@H]1CN(C)Cc1ccncc1,nt,nt,nt,nt,nt,i
O=C(c1ccc2ccccc2c1)N1CCN(c2ccc([N+](=O)[O-])c(N3CCOCC3)c2)CC1,i,i,i,17,i,i
CC(=O)O/N=C/c1c(Cl)n(C)c2ccccc12,i,i,i,i,i,44
COc1ccc(CN(C)C[C@H]2Oc3ccc(NS(=O)(=O)c4ccc(Cl)cc4)cc3CC(=O)N([C@H](C)CO)C[C@@H]2C)cc1,nt,nt,nt,nt,nt,i
O=C(C1CCCC1)N1C[C@H]2[C@@H](c3ccccc31)[C@@H](CO)N2C(=O)Cc1ccccn1,nt,nt,nt,nt,nt,i
C[C@@H]1CN([C@H](C)CO)C(=O)c2cccc(NS(=O)(=O)c3ccc(F)cc3)c2O[C@@H]1CN(C)C(=O)Nc1cccc2ccccc12,nt,nt,nt,nt,nt,i
CN(C)S(=O)(=O)c1cccc(C(=O)Nc2ccccc2)c1,i,i,i,i,i,43
